From ChEMBL document CHEMBL4513216, “Probing the Open Global Health Chemical Diversity Library for Multistage-Active Starting Points for Next-Generation Antimalarials” (ACS Infect Dis, 2020)

Assay: Toxicity liver stage against HepG2, at 10uM
Assay type: cell-based
Design: test concentration 10 uM, cell line HepG2-A16-CD81EGFP
Settings: human, HepG2-A16-CD81EGFP cells; read-out: INHIBITION
Summary of the method: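 Uninfected HepG2-A16-CD81EGFP cells, 3 × 10^3 per well, 1536-well, plated on prespotted compound at 10 μM final, parasite-free screening media added to match infected plates; puromycin 10 μM positive, DMSO 0.5% negative; run in parallel with 48 h PbLuc assay at 37 °C, 5% CO2; viability by CellTiter-Glo luminescence, normalized to controls.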

Compound	cytotoxicity at 10 µM [%]
COc1ccc2c(c1)nc1n2[C@@H](CNCc2cnn(C)c2)COC1	-6.8
CC(=O)N1N=C(c2cccs2)OC1C(=O)Nc1ccc(C(C)C)cc1 (stereo unspecified)	-12.7
CCN(CC)CCNC(=O)CCc1c(C)nn(-c2ccccc2Br)c1C	10.6
C[C@@H](O)CNC(=O)c1nc(Cc2c(Cl)cccc2Cl)no1	0.483
Cn1cccc1CN(C(=O)Cc1cccs1)C1CC1	7.53
Cn1cc(C(=O)NCC(Cc2cccc(F)c2)N2CCCCC2=O)nn1 (stereo unspecified)	-1.13
Cc1cccc(NC(=O)C2CSc3ncc(C)c(=O)n3C2)n1 (stereo unspecified)	0.0115
CCOCC1COCCC12CCN(C(=O)C1=CCCCC1)CC2 (stereo unspecified)	-3.09
CC1N(C)C(=O)COC12CCN(C(=O)CCc1ccccc1)CC2 (stereo unspecified)	0.227
CCc1ccc(C(=O)N2C[C@@H]3COC[C@@H](C(=O)NC)[C@@H]3C2)cc1	1.58
Cc1cccc(C(=O)N2CCCn3cnc(CN4CCCC4=O)c3C2)n1	15.7
CCC(=O)N1CCC2(COCc3cnc(NCc4ccco4)nc32)C1 (stereo unspecified)	-12.9
O=C(NCC1CCCO1)c1nc2c(s1)CCCN2C(=O)C1CC1 (stereo unspecified)	-0.464
NCC1Cn2nnc(-c3cccc(F)c3)c2CO1 (stereo unspecified)	-12.1
Cc1cccc(CN2C[C@@H]3COC[C@]3(COc3ccc(C#N)cn3)C2)n1	-21.2
O=C(O)Cn1nc(C2CC2)c2c(-c3ccc(F)cc3)ccnc21	-3.32
c1cnc(-c2nn3c(CN4CCCCC4)nnc3s2)cn1	5.31
CCn1nc(C)c(CN(C)S(=O)(=O)c2cnn(C)c2)c1C	5.62
Cc1ccc(C2CCCN(S(C)(=O)=O)C2)nc1 (stereo unspecified)	2.32
CC(=O)NCCNC(=O)Nc1ccc(Br)cc1C(C)C	6.54
O=C(CN(Cc1cccs1)C1CCS(=O)(=O)C1)NC1CCCCC1 (stereo unspecified)	-7.53

Compound	cytotoxicity at 10 µM [%]
Cn1nc(C(=O)NC2(c3ccc(Cl)cc3)CCCC2)ccc1=O	-4.47
COc1ccc(CNc2cc(-c3nc(C)no3)ccn2)c(OC)c1	9.07
CC(C)c1nc(C(=O)N2CCc3ccccc3C2C(=O)O)cs1 (stereo unspecified)	9.63
COc1ccc(CCC(=O)N2CCN(c3nc(C)ns3)CC2)cc1	6.26
NC(=O)NC1CCN(Cc2ccccc2OCC(F)(F)F)CC1	0.451
CCc1nnc2n1CCN(C(=O)c1cnc3c(cnn3C(C)C)c1)C2	-7.58
COc1cccc(S(=O)(=O)NC(=O)c2c(C)noc2C(C)C)c1	-6.83
FC(F)CN1CCC(NCCc2ccc(-n3cccn3)cc2)CC1	14.5
Cc1nnc2n1CCN(C(=O)C(OC1CCCC1)c1ccccc1)C2 (stereo unspecified)	5.87
CC(C)(C)OC(=O)N1CCCN(c2nnc(C3CC3)s2)CC1	8.05
CCc1nc(CNc2ccc(C(=O)NCc3ccco3)cc2C)no1	2.4
COC(=O)C(O)C1CCN(Cc2cccc(-n3cccn3)c2)CC1 (stereo unspecified)	-16.5
Cc1cccc(N(CCC(N)=O)CC(=O)Nc2ccccc2)c1	-9.5
CS(=O)(=O)N1CCN(CC(=O)Nc2cccc(Cl)c2)CC1	-50.8
O=S(=O)(NC1CCCCC12OCCO2)c1cc(F)cc(F)c1 (stereo unspecified)	-3.55
COCC1CN(C(=O)Nc2ccc(Cl)cc2Cl)CCO1 (stereo unspecified)	4.26
COc1ccc(NC(=O)c2ccc[nH]2)c(N2CCN(C(C)=O)CC2)n1	-11.2
O=C(NCCc1ccccn1)NC1CCN(c2ncccn2)CC1	-16.3
Cc1ccc(N2C[C@H]3OCC[C@H]3[C@H](C(=O)NC3CCC3)C2)nn1	-69.9
COc1cc(N2CC[C@H](O)[C@@H]2Cc2cccnc2)ncn1	-71.8
CCC(=O)N1CCN(C(=O)c2ccc(OC)o2)[C@H]2CS(=O)(=O)C[C@H]21	0.224

Compound	cytotoxicity at 10 µM [%]
Cc1cccc(C(Nc2nccc(C)n2)C2CC2)n1 (stereo unspecified)	-2.67
CC(C)CCN1CCCC(Cn2cc(CCO)nn2)C1 (stereo unspecified)	-6.02
OC[C@H]1CN(Cc2c(Cl)cncc2Cl)C[C@H]1CN1CCCC1	-127
CCCN1CCC(CC(=O)N2CCC(C(O)c3nccn3C)CC2)CC1 (stereo unspecified)	-1.13
Cc1cc(CN2CCC(CNC(=O)c3noc4c3CCCC4)C2)[nH]n1 (stereo unspecified)	-142
Cc1cccc2cc(CN3CCC(N4CCOCC4)CC3)c(=O)[nH]c12	-12
CCN(CC)C(=O)[C@@H]1C[C@@H](NC(=O)c2ccoc2)CN1C	2.37
CC(C)(C(=O)NCC1CCN(Cc2cccnc2)C1)c1ccccc1 (stereo unspecified)	-1.66
CCN1CC(C(=O)N2CCN(CCn3cccc3)CC2)CCC1=O (stereo unspecified)	1.87
Cc1nc(CCCNC(=O)[C@H]2CNC[C@@H](C(=O)N3CCCC3)C2)sc1C	-132
Cc1ccc(C2(CN(C)Cc3sccc3C)CCNCC2)nc1	8.15
CCCc1cc(N2CCC(NCC3(O)CCCCC3)CC2)nc(C)n1	-2.48
CC[C@@]1(O)CCN(C(=O)CN(C)Cc2ccc(F)cc2)C[C@H]1O	3.38
COc1cccc2c1OCC(Cc1ccc(N)nc1C)C2 (stereo unspecified)	3.29
CCc1nnc(CNC(=O)CCC2CCCCN2C)s1 (stereo unspecified)	-147
O=C(CC1CCc2ccccc21)N1CCC(O)(c2cccnc2)CC1 (stereo unspecified)	7.19
Cc1cnn(CCNCc2ccc(C#N)cc2)c1	-10.7
Cc1nc(CN2CCN(C(C)c3nc(C(C)C)no3)CC2)oc1C (stereo unspecified)	-9.16
O=C1COc2ccc(C(=O)NS(=O)(=O)c3ccc(F)cc3F)cc2N1	-4.72
CNC(=O)c1ccc(CN(C(=O)c2scnc2C)C2CC2)cc1	-3.09
Cc1ccc(Cl)cc1N1CCC(CNC(=O)CC(F)(F)F)C1 (stereo unspecified)	-9.7

Compound	cytotoxicity at 10 µM [%]
Cc1noc(CCCC(=O)NC(C)c2cn(-c3ccccc3)nn2)n1 (stereo unspecified)	-8.18
Fc1ccc(-c2cnc(CN3CCCC3Cn3cccn3)o2)cc1 (stereo unspecified)	-7.52
Cc1cc(C)n(C2CN(CC(O)c3ccc(F)cc3)C2)n1 (stereo unspecified)	-13
CC(C)C(=O)NC1CCN(Cc2cccc3c2OCCO3)CC1	-0.818
CCC(C)NC(=O)NCCCn1nc2ccccn2c1=O (stereo unspecified)	-8.08
N#Cc1ccccc1OCCN1CCCCC1Cn1cncn1 (stereo unspecified)	-6.04
Cc1cc(C(=O)NCCn2nc3ccccn3c2=O)[nH]n1	-4.92
Cc1nc[nH]c1CN(Cc1ccccc1)C1CC(C)(C)NC(C)(C)C1	0.968
Cc1nc(CN2CCCC3(CCN(c4cnn(C)c4)C3=O)C2)cs1 (stereo unspecified)	3.16
CC1c2ncc(CNC(=O)C3CC3)n2CCN1Cc1ccncc1 (stereo unspecified)	-5.72
c1coc(CN2CCO[C@H]3[C@@H](OCC4CC4)CC[C@@H]32)c1	6.68
CCOCC1c2c(cnn2CC2CC2)CCN1C(=O)c1ccncn1 (stereo unspecified)	-118
CC(C)CN1CCN(C)C2(CCN(Cc3ccsc3)CC2)C1=O	4.08
CC(C)N1Cc2c(C(=O)N3CCOCC3)nn(C)c2C1	0.0756
CC(C)CN1CCC2(CC1)CC(NS(C)(=O)=O)c1ccccc1O2 (stereo unspecified)	-4.44
N#Cc1ccccc1CN1C[C@H]2CC[C@@H](C1)N(Cc1cscn1)C2=O	-8.42
O=C(CCN1C[C@@H]2CC[C@H]1CN(c1ncccn1)C2)NCc1ccco1	-1.18
COc1nccnc1N1C[C@H]2CC[C@@H](C1)N(CC=C(C)C)C2=O	1.76
